# Results taken from ChEMBL document CHEMBL4396944, “A fluorogenic H2S-triggered prodrug based on thiolysis of the NBD amine” (Bioorg Med Chem Lett, 2019).
# Calls of active or inactive are those of the source. The calls are words filed in the database; no cut-off is given here.
# What was measured:
# Escherichia coli [1] = assay: Antibacterial activity against Escherichia coli BL21(DE3) at lower concentration incubated for 12 hrs by UV-Vis spectrophotometric analysis; type: functional, organism-based
# In short: (§1)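 E. coli grown in LB medium with the prodrug added, alone or together with 50 µM Na2S (H2S source) or 5 mM L-Cys. Cultures were incubated for 12 h, at 37 °C where stated, and growth was read as OD600 per sample. Controls: Na2S or L-Cys alone, and 30 nM NBD-SH by-product.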
# Escherichia coli [2] = assay: Antibacterial activity against Escherichia coli BL21(DE3) incubated for 12 hrs by UV-Vis spectrophotometric analysis; type: functional, organism-based; in short: as §1
# Escherichia coli [3] = assay: Antibacterial activity against Escherichia coli BL21(DE3) incubated for 12 hrs in presence of L-Cys by UV-Vis spectrophotometric analysis; type: functional, organism-based
# In short: (§2)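 E. coli cultured in LB medium with additions of 30 nM prodrug, 30 nM NBD-SH, 50 µM Na2S, 5 mM L-Cys, or combinations (Na2S or L-Cys plus 30 nM prodrug); incubated 12 h, then bacterial density read as OD600.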
# [4] = Prodrug activation in pH 7.4 PBS buffer assessed as second order rate constant at 10 uM in presence of Na2S by UV-Vis spectrophotometric analysis; conditions: pH 7.4, 10 µM
# [5] = Prodrug activation in pH 7.4 PBS buffer assessed as absorption peak for ciprofloxacin formation at 10 uM in presence of Na2S by UV-Vis spectrophotometric analysis; conditions: pH 7.4, 10 µM
# In short: (§3)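 Absorption spectra recorded over time for 10 µM prodrug with 200 µM Na2S in 50 mM PBS, pH 7.4; bands followed at 350, 490 and new 530 nm; kinetics followed by intensity at 560 nm.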
# [6] = Prodrug activation in pH 7.4 PBS buffer at 5 uM incubated for 30 mins in presence of Cys by fluorescence assay; conditions: pH 7.4, 0.5 h
# In short: (§4)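 Fluorescence of prodrug checked in PBS after exposure to millimolar biothiols, 10 mM GSH or 5 mM Cys.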
# Escherichia coli [7] = assay: Antibacterial activity against Escherichia coli BL21(DE3) at 30 nM incubated for 12 hrs in presence of GSH by UV-Vis spectrophotometric analysis; type: functional, organism-based
# [8] = Prodrug activation in pH 7.4 PBS buffer assessed as absorption peak for NBD fluorophore formation at 10 uM in presence of Na2S by UV-Vis spectrophotometric analysis; conditions: pH 7.4, 10 µM; in short: as §3
# Escherichia coli [9] = assay: Antibacterial activity against Escherichia coli BL21(DE3) at 30 nM incubated for 12 hrs in presence of H2S by UV-Vis spectrophotometric analysis; type: functional, organism-based; in short: as §2
# Escherichia coli [10] = assay: Antibacterial activity against Escherichia coli BL21(DE3) incubated for 12 hrs in presence of Na2S by UV-Vis spectrophotometric analysis; type: functional; in short: as §2
# Escherichia coli [11] = assay: Antibacterial activity against Escherichia coli BL21(DE3) at 30 nM incubated for 12 hrs by UV-Vis spectrophotometric analysis; type: functional, organism-based; in short: as §2
# [12] = Solubility of compound in 20 mM PBS buffer at pH 7.4 in presence of Na2S by UV-Vis spectrophotometric analysis; type: physicochemical
# [13] = Prodrug activation in pH 7.4 PBS buffer assessed as ciprofloxacin formation by measuring increase in fluorescence at 5 uM in presence of Na2S at 415 nanometer by fluorescence assay; conditions: pH 7.4, 5 µM, TDE = time-dependent effect
# In short: (§5)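 Fluorescence spectra over time of 5 µM prodrug with 100 µM Na2S in PBS, excitation 280 nm; emission at 415 nm versus time fitted to give kobs; kobs plotted against Na2S concentration, slope of linear fit gives k2.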
# Escherichia coli [14] = assay: Antibacterial activity against Escherichia coli BL21(DE3) at >0.2 uM incubated for 12 hrs by UV-Vis spectrophotometric analysis; type: functional, organism-based
# [15] = Prodrug activation in pH 7.4 PBS buffer assessed as ciprofloxacin formation by measuring increase in fluorescence at 5 uM in presence of Na2S at 415 nanometer by fluorescence assay relative to control; conditions: pH 7.4, 5 µM
# In short: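 Prodrug at 5 µM mixed with Na2S (100 µM) in PBS; fluorescence spectra recorded over time, excitation 280 nm. Emission at 415 nm plotted against time and fitted to give k_obs. Repeated at several Na2S concentrations; slope of k_obs versus [Na2S] gives k2.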
# [16] = Prodrug activation in pH 7.4 PBS buffer assessed as formation of ciprofloxacin by measuring reaction rate constant at 5 uM in presence of Na2S by fluorescence assay; conditions: pH 7.4, 5 µM; in short: as §5
# [17] = Prodrug activation in pH 7.4 PBS buffer at 5 uM incubated for 30 mins in presence of 50 to 200 uM H2O2 by fluorescence assay; conditions: pH 7.4, 0.5 h
# In short: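 Fluorescence of prodrug read in PBS after exposure to a range of H2O2 concentrations up to 200 µM.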
# [18] = Prodrug activation in pH 7.4 PBS buffer at 5 uM incubated for 30 mins in presence of GSH by fluorescence assay; conditions: pH 7.4, 0.5 h; in short: as §4
Structure (SMILES),Activity (Escherichia coli [1]),Activity (Escherichia coli [2]),Activity (Escherichia coli [3]),k2 [4],Activity [5],Drug metabolism [6],Activity (Escherichia coli [7]),Activity [8],Activity (Escherichia coli [9]),MIC (Escherichia coli [10]),Activity (Escherichia coli [11]),solubility [12],Drug metabolism [13],Activity (Escherichia coli [14]),fold change (FC) [15],K [16],Drug metabolism [17],Drug metabolism [18]
O=[N+]([O-])c1ccc(S)c2nonc12,inactive,inactive,,,,,,,,,,,,,,,,
O=C(O)c1cn(C2CC2)c2cc(N3CCN(c4ccc([N+](=O)[O-])c5nonc45)CC3)c(F)cc2c1=O,Active,,Active,12.9 M⁻¹ s⁻¹,350 nm,Metabolite_Notdetected,inactive,490 nm,Active,0.03 µM,inactive,17 µM,Tde,Active,62,12 M⁻¹ s⁻¹,Metabolite_Notdetected,Metabolite_Notdetected
